Screens (PubChem BioAssay)
Sampled rows, rich in hits. Any-hit rate of the full collection: about 2%.
PAD4 inh: human PAD4 inhibitors, primary screen, biochemical, fluorescence polarization, 1536-well format. Protein-arginine deiminase type-4 (Homo sapiens), Q9UM07. recombinant PAD4, RCA probe fluorescence polarization. inhibition, % at 6.36 µM. 330,000 tested, 0.41% active. AID 485272, 2010;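 active means percent inhibition above a cutoff equal to the mean of all tested compounds plus 3 SD, cut at about 15% in these data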
TCR CD3 inh: inhibitors of human TCR-CD3 interaction, primary screen, biochemical, fluorescence, TAMRA-labeled TCR probe; T-cell receptor (TCR); inhibition, % at 9.4 µM; 360,000 tested, 0.37% active; AID 651800, 2012; in the data active means inhibition above about 19%;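 further: recombinant mutant TCR 2C K166C tagged with TAMRA read by polarization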
TDP2 absorb: human TDP2 enzyme inhibitors, primary screen, biochemical, epi absorbance, recombinant enzyme; AID 720702, 2013; inhibition, % at 12.8 µM; T5PNP hydrolysis, p-nitrophenol absorbance 415 nm; 370,000 tested, 0.34% active;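 active means inhibition above the mean of all tested compounds plus 3 SD, set per campaign, cut at about 25% in these data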
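System – recombinant human TDP2 · Amount – 120 nM TDP2 per well · Buffer or medium – Mg2+-containing Tris-HCl buffer, pH 7.5 · Reagent – T5PNP substrate, 5 mM · Dosing – 12.8 µM single point, 1% DMSO · Incubation – 2 h at 37 °C · Measured by – epi absorbance · Read-out basis – percent inhibition · Benchmarks – high control without enzyme, low control DMSO plus TDP2 · Repeats – singlicate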
SIAE primary: human SIAE inhibitors, primary screen, biochemical, fluorescence polarization, FP-Rh probe, 1536-well HTS | AID 1053197, 2014 | 370,000 tested, 0.69% active | SIAE FP-Rh probe binding | Sialate O-acetylesterase (Homo sapiens), Q9HAT2 | inhibition, % at 9.66 µM;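 active means inhibition above a cutoff: mean of compounds within the control limits plus 3 SD of those, cut at about 17% in these data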
mABHD4 FP: ABHD4 inhibitors, primary screen, biochemical, fluorescence polarization, mouse. (Lyso)-N-acylphosphatidylethanolamine lipase (Mus musculus), Q8VD66. purified mABHD4, FP-Rh probe fluorescence polarization. AID 720543, 2013. inhibition, % at 8.92 µM. 370,000 tested, 0.54% active;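 active means inhibition exceeding the mean over every tested compound plus 3 SD, cut at about 30% in these data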
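Assay system: mABHD4 protein; medium: HEPES pH 7.0, NaCl, Pluronic buffer; dosing: 8.92 µM, single dose; schedule: 45 min + 60 min at 25 °C; signal: FP readout, ex 525 nm / em 598 nm; read-out: normalized percent inhibition of probe labeling; repeats: single replicate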
HTRA1 inh: HTRA1 serine protease inhibitors, primary screen, biochemical, fluorescence polarization, HTS; Q92743; 340,000 tested, 0.5% active; recombinant HTRA1, FP-rhodamine activity-based probe; inhibition, % at 5.96 µM; AID 504803, 2011; in the data active means inhibition above about 36%
SIAE inh conf: human SIAE inhibitors, retest, confirmation, biochemical, fluorescence polarization, FP-Rh probe, triplicate. 2,300 tested, 13% active. SIAE FP-Rh activity-based probe. shares compounds with SIAE primary. inhibition, % at 9.66 µM;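 active means mean inhibition of the replicates above the hit cutoff set in the primary screen, cut at about 17% in these data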;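 further: inhibitors lower polarization as more probe stays unbound to SIAE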
A number is an active result; 0 = inactive; - = no result given.

SMILES	PAD4 inh	TCR CD3 inh	TDP2 absorb	SIAE primary	mABHD4 FP	HTRA1 inh	SIAE inh conf
NP(=O)(OCCCc1ccccc1)Oc1ccccc1Cl (stereo not drawn)	0	0	0	57	0	0	54
CN1/C(=C\C=C2C(=O)NC(=S)NC2=O)C(C)(C)c2ccccc21	-	0	0	60	0	0	153
Clc1ccc(NC2=NCCCS2)cc1Cl	0	0	0	0	0	0	-
CN(C)C(CNC(=O)Cc1c(Cl)cccc1Cl)c1ccccc1 (stereo not drawn)	0	0	0	17	0	0	0
Cc1cc(C)cc(N2C(=O)NC(=O)/C(=C\c3cc(C)n(C)c3C)C2=O)c1	0	0	0	0	0	0	-
CC(C)CN1Cc2cc(-c3ccccc3)ccc2-n2nncc2C1	-	0	0	0	0	-	-
CN(C(=O)Cc1ccc2c(c1)OCO2)C1CCCN(Cc2ccccc2F)C1 (stereo not drawn)	0	0	0	23	0	0	0
O=C(c1ccc2c(c1)OCO2)C1CCCN(Cc2ccc(F)c(F)c2)C1 (stereo not drawn)	0	0	0	0	0	0	-
CC1=NN(c2ccccc2)C(=O)C1/C=C1/C(=O)NC(=O)N(c2cc(C)cc(C)c2)C1=O (stereo not drawn)	16	0	0	75	0	0	0
Cn1cc(C=C2C(=O)NC(=O)NC2=O)c2ccccc21	0	0	0	47	0	0	0
Cc1c(C(=O)N2CCC3(CC2)OCCO3)sc2ncnc(N3CCc4ccccc4C3)c12	0	0	0	0	0	0	-
CCS(=O)(=O)CCSP(=O)(OC)OC	-	0	0	34	0	0	49
COc1cc2c3c(c1OC)-c1cc(O)ccc1CC3NCC2 (stereo not drawn)	0	0	0	0	0	0	-
CC(C)CCOP(N)(=O)Oc1ccccc1Cl (stereo not drawn)	0	0	0	39	0	0	30
O=c1[nH]c(O)c(N=Nc2ccc3c(c2)OCCO3)c(=O)[nH]1	0	0	0	17	0	0	0
NP(=O)(OCCCc1ccccc1)Oc1ccc(Cl)cc1 (stereo not drawn)	0	0	0	49	0	0	46
CC(C)CC1(CCc2ccccc2)C(=O)NC(=O)NC1=O	-	0	0	0	0	0	-
COc1ccc(CN2CCCC(C(=O)c3ccc(Cl)cc3)C2)c(OC)c1 (stereo not drawn)	0	0	0	18	0	0	0
O=c1[nH]c(=S)[nH]c(O)c1N=Nc1ccc2c(c1)OCCO2	0	0	0	0	0	0	-
CC(NC1CCCCC1)C(O)C12CC3CC(CC(C3)C1)C2 (stereo not drawn)	0	0	0	0	0	0	-
CC(NCc1cccc(Cl)c1Cl)C(O)c1ccccc1 (stereo not drawn)	0	0	0	0	0	0	-
NP(=O)(OCCCc1ccccc1)c1ccccc1 (stereo not drawn)	0	0	0	0	0	0	-
COc1cc2c(cc1OC)-c1c(OC)c(OC)cc3c1[C@H](C2)[N+](C)(C)CC3	0	0	0	18	0	0	0
O=[N+]([O-])c1ccc(Cl)c(Cl)c1Cl	0	0	0	0	0	0	-
